{"data": "Experimental data from different studies", "target": "Mitogen-activated protein kinase 1 (MAPK1, Homo sapiens, UniProt P28482)"}
{"SMILES": "C[C@@H](O)[C@H](N)C(=O)N1CCC[C@H]1C(=O)N1CCC[C@H]1C(=O)N[C@H](C(N)=O)[C@@H](C)O", "test": "enzyme activity, inhibitor", "conditions": "30 µM", "endpoint": "inhibition", "result": "-2%"}
{"SMILES": "COc1ncccc1-c1cnn2ccc(N3CCN(C(=O)OC(C)C)CC3)nc12", "test": "binding, competition with immobilised ligand", "conditions": "1 µM", "endpoint": "remaining binding", "result": "100%"}
{"SMILES": "CNC1(c2ccccc2Cl)CCCCC1=O (racemic)", "test": "enzyme activity, inhibitor", "conditions": "30 µM", "endpoint": "inhibition", "result": "2%"}
{"SMILES": "Cc1ncc(C)n2nc(/C=C/c3nc(N4CCCC4)cc(N4CCOCC4)n3)nc12", "test": "enzyme activity, inhibitor", "conditions": "10 µM", "endpoint": "inhibition", "result": "7%"}
{"SMILES": "Cn1cc(-c2cccc(N3CCc4c(sc5c4CC(C)(C)C5)C3=O)c2CO)cc(Nc2ccncn2)c1=O", "test": "enzyme activity, inhibitor", "conditions": "1 µM", "endpoint": "inhibition", "result": "-1%"}
{"SMILES": "C#Cc1n[nH]c2c(-c3cn([C@@H](C)c4ccccc4)c(=O)[nH]c3=O)cc(F)cc12", "test": "enzyme activity, inhibitor", "conditions": "0.1 µM", "endpoint": "inhibition", "result": "0.5%"}
{"SMILES": "Nc1ncc(-c2nc(N3CCOCC3)nc(N3CCOCC3)n2)c(C(F)F)n1", "test": "binding, competition with immobilised ligand", "conditions": "10 µM", "endpoint": "remaining binding", "result": "98%"}
{"SMILES": "Cn1cc(-c2cc(F)cc(N3CCn4c(cc5c4CCCC5)C3=O)c2CO)cc(Nc2ccc(N3CCN(C4COC4)CC3)cn2)c1=O", "test": "enzyme activity, inhibitor", "conditions": "0.1 µM", "endpoint": "inhibition", "result": "4%"}
{"SMILES": "Cn1cncc1[C@@](O)(COc1ccc(C#N)cc1-c1ccc(OC(F)(F)F)cc1)c1ccc(C#N)cc1", "test": "cell-free assay, competition with immobilised ligand", "conditions": "1 µM", "endpoint": "remaining binding", "result": "91%"}
{"SMILES": "O=c1[nH]c2ccccc2n1C1CCN(Cc2ccc(-c3[nH]c4cc5ncnc5cc4nc3-c3ccccc3)cc2)CC1", "test": "cell-free assay", "conditions": "0.5 µM", "endpoint": "remaining signal", "result": "112%"}
{"SMILES": "Cc1nn(C)cc1-c1nc2c(N3CCN(Cc4ccc(Cl)cc4)CC3)c(Cl)cnc2[nH]1", "test": "binding, competition with immobilised ligand", "conditions": "1 µM", "endpoint": "remaining binding", "result": "100%"}
{"SMILES": "CC(C)(C)c1cc(C=C(C#N)C#N)cc(Br)c1O", "test": "enzyme activity, inhibitor", "conditions": "0.5 µM", "endpoint": "remaining activity", "result": "91.3%"}
{"SMILES": "O=C(Nc1cccnn1)N1CCN([C@@H]2CCOc3cc(C(F)(F)F)ccc32)CC1", "test": "enzyme activity, inhibitor", "conditions": "20 µM", "endpoint": "inhibition", "result": "-4%"}
{"SMILES": "N#CC1(c2ccccn2)CCN(Cc2cc(C(=O)O)c(=O)n3ccccc23)CC1", "test": "cell-free assay, competition with immobilised ligand", "conditions": "1 µM", "endpoint": "remaining binding", "result": "100%"}
{"SMILES": "C#Cc1n[nH]c2c(-c3cn(C(C)c4ccccn4)c(=O)[nH]c3=O)cc(F)cc12 (stereo not drawn)", "test": "enzyme activity, inhibitor", "conditions": "1 µM", "endpoint": "inhibition", "result": "7.2%"}
